Source: ChEMBL document CHEMBL2412955, “Synthesis and antibacterial activities of N-substituted-glycinyl 1H-1,2,3-triazolyl oxazolidinones” (2013)
Values after ≈ are worked out from the molar mass of the structure shown.

Key:
Assay type in all cases: functional
Streptococcus pneumoniae = experiment: Antibacterial activity against penicillin-resistant Streptococcus pneumoniae after 18 hrs by NCCLS agar dilution method
Method in brief: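 Agar dilution was run on Mueller-Hinton agar supplemented with 5% sheep blood, with drug dilutions from 0.12 to 64 µg/ml. Test compounds were dissolved in 80% DMSO in water. Final inoculum was 10^7 CFU/ml, incubated at 35 °C for 18 h. MIC was the lowest concentration preventing visible growth.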

Escherichia coli = experiment: Antibacterial activity against Escherichia coli ATCC 25922 after 18 hrs by NCCLS agar dilution method; details: ATCC 25922, 18 h
Method in brief: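 Agar dilution per NCCLS on Mueller-Hinton agar, drug dilutions 0.12–64 µg/ml. Linezolid dissolved in 40% water in ethanol, vancomycin in water, test agents in 80% DMSO in water. Inoculum 10^7 CFU/ml (final), incubated 35 °C for 18 h. MIC is the lowest concentration preventing visible growth.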

Staphylococcus aureus [1] = experiment: Antibacterial activity against methicillin-resistant Staphylococcus aureus after 18 hrs by NCCLS agar dilution method
Method in brief: (§1)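 Clinical isolates were tested by agar dilution on Mueller-Hinton agar with drug dilutions from 0.12 to 64 µg/ml. Test compounds were dissolved in 80% DMSO in water. Final inoculum was 10^7 CFU/ml, incubated at 35 °C for 18 h. MIC was the lowest concentration inhibiting visible growth.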

Staphylococcus aureus [2] = experiment: Antibacterial activity against Staphylococcus aureus ATCC 25923 after 18 hrs by […] in presence of human plasma; details: ATCC 25923, Plasma
Method in brief: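 To gauge plasma protein binding and/or plasma instability, MIC was determined in Mueller-Hinton broth containing 50% human plasma. Linezolid served as a reference agent. Ratio compares this MIC with the MIC obtained without plasma.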

Staphylococcus aureus [3] = experiment: Antibacterial activity against methicillin-susceptible Staphylococcus aureus after 18 hrs by NCCLS agar dilution method; method in brief: as §1
Enterococcus [4] = experiment: Antibacterial activity against vancomycin-susceptible Enterococcus after 18 hrs by NCCLS agar dilution method; method in brief: as §1
Haemophilus influenzae = experiment: Antibacterial activity against Haemophilus influenzae ATCC 49247 after 18 hrs by NCCLS agar dilution method; details: ATCC 49247, 18 h
Method in brief: (§2)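 NCCLS agar dilution on Mueller-Hinton agar with 5% sheep blood added to support growth. Drug dilutions 0.12–64 µg/ml. Test agents in 80% DMSO in water, linezolid in 40% water in ethanol. Final inoculum 10^7 CFU/ml, 18 h at 35 °C. MIC read as the lowest concentration with no visible growth.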

Staphylococcus [5] = experiment: Antibacterial activity against methicillin-susceptible coagulase-negative Staphylococcus after 18 hrs by NCCLS agar dilution method; method in brief: as §1
Staphylococcus aureus [6] = experiment: Antibacterial activity against Staphylococcus aureus ATCC 25923 after 18 hrs by NCCLS agar dilution method; details: ATCC 25923, 18 h
Method in brief: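 Plain Mueller-Hinton agar, agar dilution per NCCLS, concentrations 0.12–64 µg/ml. Test agents in 80% DMSO in water, linezolid in 40% water in ethanol, vancomycin in water. Final inoculum 10^7 CFU/ml, 35 °C for 18 h. MIC = lowest concentration inhibiting visible growth.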

Enterococcus [7] = experiment: Antibacterial activity against vancomycin-resistant Enterococcus after 18 hrs by NCCLS agar dilution method; method in brief: as §1
Staphylococcus [8] = experiment: Antibacterial activity against methicillin-resistant coagulase-negative Staphylococcus after 18 hrs by NCCLS agar dilution method; method in brief: as §1
Moraxella catarrhalis = experiment: Antibacterial activity against Moraxella catarrhalis ATCC 8176 after 18 hrs by NCCLS agar dilution method; details: ATCC 8176, 18 h; method in brief: as §2

Row | SMILES | MIC (Streptococcus pneumoniae) [µg/mL] | MIC (Escherichia coli) [µg/mL] | MIC (Staphylococcus aureus [1]) [µg/mL] | MIC (Staphylococcus aureus [2]) [µg/mL] | MIC (Staphylococcus aureus [3]) [µg/mL] | MIC (Enterococcus [4]) [µg/mL] | MIC (Haemophilus influenzae) [µg/mL] | MIC (Staphylococcus [5]) [µg/mL] | MIC (Staphylococcus aureus [6]) [µg/mL] | MIC (Enterococcus [7]) [µg/mL] | MIC (Staphylococcus [8]) [µg/mL] | MIC (Moraxella catarrhalis) [µg/mL]
1 | Cc1cn(C[C@H]2CN(c3ccc(N4CCN(C(=O)CNC(=O)C(F)(F)F)CC4)c(F)c3)C(=O)O2)nn1 | 1 (≈ 1.95 µM) | > 64 | 4 (≈ 7.79 µM) | 16 | 4 (≈ 7.79 µM) | 4 (≈ 7.79 µM) | 32 (≈ 62.3 µM) | 4 (≈ 7.79 µM) | 8 (≈ 15.6 µM) | 4 (≈ 7.79 µM) | 4 (≈ 7.79 µM) | 16 (≈ 31.2 µM)
2 | CC(C)(C)OC(=O)NCC(=O)N1CCN(c2ccc(N3C[C@H](Cn4ccnn4)OC3=O)cc2F)CC1 | 2 (≈ 3.97 µM) | > 64 | 2 (≈ 3.97 µM) | 8 | 2 (≈ 3.97 µM) | 2 (≈ 3.97 µM) | > 64 | 2 (≈ 3.97 µM) | 4 (≈ 7.94 µM) | 2 (≈ 3.97 µM) | 2 (≈ 3.97 µM) | 32 (≈ 63.6 µM)
3 | Cc1cn(C[C@H]2CN(c3ccc(N4CCN(C(=O)CNC(=O)OC(C)(C)C)CC4)c(F)c3)C(=O)O2)nn1 | 4 (≈ 7.73 µM) | > 64 | 8 (≈ 15.5 µM) | 16 | 4 (≈ 7.73 µM) | 4 (≈ 7.73 µM) | ≥ 64 | 4 (≈ 7.73 µM) | 4 (≈ 7.73 µM) | 8 (≈ 15.5 µM) | 4 (≈ 7.73 µM) | 16 (≈ 30.9 µM)
4 | CC(=O)NCC(=O)N1CCN(c2ccc(N3C[C@H](Cn4ccnn4)OC3=O)cc2F)CC1 | 1 (≈ 2.24 µM) | > 64 | 4 (≈ 8.98 µM) | 8 | 2 (≈ 4.49 µM) | 2 (≈ 4.49 µM) | 64 (≈ 144 µM) | 2 (≈ 4.49 µM) | 4 (≈ 8.98 µM) | 2 (≈ 4.49 µM) | 2 (≈ 4.49 µM) | 32 (≈ 71.8 µM)
5 | CC(=O)NCC(=O)N1CCN(c2ccc(N3C[C@H](Cn4cc(C)nn4)OC3=O)cc2F)CC1 | 1 (≈ 2.18 µM) | > 64 | 2 (≈ 4.35 µM) | 8 | 2 (≈ 4.35 µM) | 2 (≈ 4.35 µM) | 32 (≈ 69.6 µM) | 2 (≈ 4.35 µM) | 4 (≈ 8.71 µM) | 4 (≈ 8.71 µM) | 2 (≈ 4.35 µM) | 16 (≈ 34.8 µM)
6 | Cc1cn(C[C@H]2CN(c3ccc(N4CCN(C(=O)CNC(=O)C(Cl)Cl)CC4)c(F)c3)C(=O)O2)nn1 | 2 (≈ 3.79 µM) | > 64 | 4 (≈ 7.57 µM) | 16 | 4 (≈ 7.57 µM) | 4 (≈ 7.57 µM) | > 32 | 4 (≈ 7.57 µM) | 8 (≈ 15.1 µM) | 4 (≈ 7.57 µM) | 4 (≈ 7.57 µM) | 16 (≈ 30.3 µM)
7 | CCOC(=O)CC(=O)NCC(=O)N1CCN(c2ccc(N3C[C@H](Cn4ccnn4)OC3=O)cc2F)CC1 | 2 (≈ 3.86 µM) | > 64 | 4 (≈ 7.73 µM) | 16 | 4 (≈ 7.73 µM) | 4 (≈ 7.73 µM) | 64 (≈ 124 µM) | 4 (≈ 7.73 µM) | 8 (≈ 15.5 µM) | 8 (≈ 15.5 µM) | 4 (≈ 7.73 µM) | 32 (≈ 61.8 µM)
8 | CCOC(=O)CC(=O)NCC(=O)N1CCN(c2ccc(N3C[C@H](Cn4cc(C)nn4)OC3=O)cc2F)CC1 | 4 (≈ 7.53 µM) | > 64 | 4 (≈ 7.53 µM) | 16 | 4 (≈ 7.53 µM) | 4 (≈ 7.53 µM) | > 64 | 4 (≈ 7.53 µM) | 8 (≈ 15.1 µM) | 4 (≈ 7.53 µM) | 4 (≈ 7.53 µM) | > 64
